Test results as given in ChEMBL document CHEMBL3102784, “Salicylanilide diethyl phosphates: synthesis, antimicrobial activity and cytotoxicity” (Bioorg Med Chem, 2014).
≈ marks a conversion by molar mass, not a printed value. Calls of active or inactive are those of the source. The rule behind the calls is not given here.

What was measured:
Candida tropicalis = experiment: Antifungal activity against Candida tropicalis 156 at 500 micromol/L after 24 to 48 hrs by broth microdilution method; assay type: functional, organism-based
Method in brief: (§1)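 Broth microdilution in RPMI 1640 with glutamine, fluconazole as reference. For yeasts, MIC is ≥80% growth reduction (IC80) versus control. For filamentous fungi, the value is expressed as IC50. Readings at 24 and 48 h.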

Mycobacterium avium [1] = experiment: Antimycobacterial activity against isoniazid, rifampicin, ethambutol and ofloxacin-resistant Mycobacterium avium My 330/88 after 21 days; assay type: functional; conditions: My 330/88, 504 h
Method in brief: (§2)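 Micromethod MIC in Šula's semisynthetic medium at 37 °C. Compounds added in DMSO at 1000 down to 0.032 µmol/L. Isoniazid standard in sterile water at 0.5–250 µmol/L. Inocula: H37Rv 10^3, M. avium 10^5, M. kansasii 10^4. Read at 14 and 21 d, plus 7 d for M. kansasii.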

Pichia kudriavzevii [2] = experiment: Antifungal activity against Candida krusei E28 after 24 hrs by broth microdilution method; assay type: functional; conditions: E28, 24 h; method in brief: as §1
Pseudomonas aeruginosa = experiment: Antibacterial activity against Pseudomonas aeruginosa CCM 1961 at 500 micromol/L after 24 to 48 hrs by broth microdilution method; assay type: functional, organism-based
Method in brief: (§3)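 Broth microdilution in Mueller–Hinton broth, compounds dissolved in DMSO, tested over a dilution series from 500 downward. MIC taken as ≥95% growth reduction (IC95) versus drug-free control. Benzylpenicillin comparator. Readings at 24 and 48 h.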

Staphylococcus aureus [3] = experiment: Antibacterial activity against Staphylococcus aureus CCM 4516/08 after 48 hrs by broth microdilution method; assay type: functional; conditions: CCM 4516/08, 48 h; method in brief: as §3
Staphylococcus aureus [4] = experiment: Antibacterial activity against Staphylococcus aureus CCM 4516/08 after 24 hrs by broth microdilution method; assay type: functional; conditions: CCM 4516/08, 24 h; method in brief: as §3
Trichosporon asahii [5] = experiment: Antifungal activity against Trichosporon asahii 1188 after 48 hrs by broth microdilution method; assay type: functional; conditions: Trichosporon asahii, 1188, 48 h; method in brief: as §1
Lichtheimia corymbifera [6] = experiment: Antifungal activity against Absidia corymbifera 272 after 24 hrs by broth microdilution method; assay type: functional; conditions: Lichtheimia corymbifera, 272, 24 h; method in brief: as §1
Candida albicans [7] = experiment: Antifungal activity against Candida albicans ATCC 44859 after 48 hrs by broth microdilution method; assay type: functional; conditions: ATCC 44859, 48 h; method in brief: as §1
Staphylococcus aureus [8] = experiment: Antibacterial activity against methicillin-resistant Staphylococcus aureus H 5996/08 after 48 hrs by broth microdilution method; assay type: functional; conditions: H 5996/08, 48 h; method in brief: as §3
Mycobacterium kansasii [9] = experiment: Antimycobacterial activity against Mycobacterium kansasii My 235/80 after 21 days; assay type: functional; conditions: My 235/80, 504 h; method in brief: as §2
Trichosporon asahii [10] = experiment: Antifungal activity against Trichosporon asahii 1188 after 24 hrs by broth microdilution method; assay type: functional; conditions: Trichosporon asahii, 1188, 24 h; method in brief: as §1
Mycobacterium avium [11] = experiment: Antimycobacterial activity against isoniazid, rifampicin, ethambutol and ofloxacin-resistant Mycobacterium avium My 330/88 after 14 days; assay type: functional; conditions: My 330/88, 336 h; method in brief: as §2
Nakaseomyces glabratus = experiment: Antifungal activity against Candida glabrata 20/I at 500 micromol/L after 24 to 48 hrs by broth microdilution method; assay type: functional, organism-based; method in brief: as §1
[12] = tested on: Mycobacterium tuberculosis; experiment: Antimycobacterial activity against Mycobacterium tuberculosis H37Rv My 331/88 after 14 days; assay type: functional; conditions: H37Rv My 331/88, 336 h; method in brief: as §2
HepG2 = experiment: Cytotoxicity against human HepG2 cells after 24 hrs by CellTiter assay; assay type: cell-based; conditions: HepG2, 24 h
Method in brief: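 HepG2 cells (passage 27–33) in MEM with 10% FBS, L-glutamine and NEAA, seeded at 1×10^4 per well. Treated next day with compounds at 0.1–100 µM (or 0.1–25 µmol/L), triplicates, <1% DMSO, for 24 h at 37 °C, 5% CO2. MTS reagent added for 2 h, absorbance read at 490 nm. IC50 taken against untreated (100%) and 10% DMSO (0%) controls.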

Enterococcus sp. = experiment: Antibacterial activity against Enterococcus sp. J 14365/08 at 500 micromol/L after 24 to 48 hrs by broth microdilution method; assay type: functional, organism-based; method in brief: as §3
Aspergillus fumigatus [13] = experiment: Antifungal activity against Aspergillus fumigatus 231 after 24 hrs by broth microdilution method; assay type: functional; conditions: Aspergillus fumigatus, 231, 24 h; method in brief: as §1
Mycobacterium kansasii [14] = experiment: Antimycobacterial activity against Mycobacterium kansasii My 235/80 after 14 days; assay type: functional; conditions: My 235/80, 336 h; method in brief: as §2
Lichtheimia corymbifera [15] = experiment: Antifungal activity against Absidia corymbifera 272 after 48 hrs by broth microdilution method; assay type: functional; conditions: Lichtheimia corymbifera, 272, 48 h; method in brief: as §1
[16] = tested on: Staphylococcus epidermidis; experiment: Antibacterial activity against Staphylococcus epidermidis H 6966/08 after 24 hrs by broth microdilution method; assay type: functional; conditions: H 6966/08, 24 h; method in brief: as §3
Staphylococcus aureus [17] = experiment: Antibacterial activity against methicillin-resistant Staphylococcus aureus H 5996/08 after 24 hrs by broth microdilution method; assay type: functional; conditions: H 5996/08, 24 h; method in brief: as §3
[18] = tested on: Trichophyton mentagrophytes; experiment: Antifungal activity against Trichophyton mentagrophytes 445 after 120 hrs by broth microdilution method; assay type: functional; conditions: Trichophyton mentagrophytes, 445, 120 h
Method in brief: (§4)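 Filamentous dermatophyte tested by broth microdilution in RPMI 1640 with glutamine, fluconazole as reference. Value expressed as IC50 relative to growth control. Read at 72 and 120 h.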

Escherichia coli = experiment: Antibacterial activity against Escherichia coli CCM 4517 at 500 micromol/L after 24 to 48 hrs by broth microdilution method; assay type: functional, organism-based; method in brief: as §3
Mycobacterium kansasii [19] = experiment: Antimycobacterial activity against Mycobacterium kansasii 6509/96 after 14 days; assay type: functional; conditions: 6509/96, 336 h; method in brief: as §2
Aspergillus fumigatus [20] = experiment: Antifungal activity against Aspergillus fumigatus 231 after 48 hrs by broth microdilution method; assay type: functional; conditions: Aspergillus fumigatus, 231, 48 h; method in brief: as §1
Pichia kudriavzevii [21] = experiment: Antifungal activity against Candida krusei E28 after 48 hrs by broth microdilution method; assay type: functional; conditions: E28, 48 h; method in brief: as §1
Mycobacterium kansasii [22] = experiment: Antimycobacterial activity against Mycobacterium kansasii 6509/96 after 7 days; assay type: functional; conditions: 6509/96, 168 h; method in brief: as §2
[23] = tested on: Trichophyton mentagrophytes; experiment: Antifungal activity against Trichophyton mentagrophytes 445 after 72 hrs by broth microdilution method; assay type: functional; conditions: Trichophyton mentagrophytes, 445, 72 h; method in brief: as §4
[24] = tested on: Staphylococcus epidermidis; experiment: Antibacterial activity against Staphylococcus epidermidis H 6966/08 after 48 hrs by broth microdilution method; assay type: functional; conditions: H 6966/08, 48 h; method in brief: as §3
Candida albicans [25] = experiment: Antifungal activity against Candida albicans ATCC 44859 after 24 hrs by broth microdilution method; assay type: functional; conditions: ATCC 44859, 24 h; method in brief: as §1
[26] = tested on: Mycobacterium tuberculosis; experiment: Antimycobacterial activity against Mycobacterium tuberculosis H37Rv My 331/88 after 21 days; assay type: functional; conditions: H37Rv My 331/88, 504 h; method in brief: as §2
Mycobacterium kansasii [27] = experiment: Antimycobacterial activity against Mycobacterium kansasii 6509/96 after 21 days; assay type: functional; conditions: 6509/96, 504 h; method in brief: as §2
Klebsiella pneumoniae [28] = experiment: Antibacterial activity against ESBL-positive Klebsiella pneumoniae J 14368/08 at 500 micromol/L after 24 to 48 hrs by broth microdilution method; assay type: functional, organism-based; method in brief: as §3
Klebsiella pneumoniae [29] = experiment: Antibacterial activity against Klebsiella pneumoniae D 11750/08 at 500 micromol/L after 24 to 48 hrs by broth microdilution method; assay type: functional, organism-based; method in brief: as §3
Mycobacterium kansasii [30] = experiment: Antimycobacterial activity against Mycobacterium kansasii My 235/80 after 7 days; assay type: functional; conditions: My 235/80, 168 h; method in brief: as §2

CCOP(=O)(OCC)Oc1ccc(Cl)cc1C(=O)Nc1cccc(C(F)(F)F)c1
Activity (Candida tropicalis): inactive
MIC (Mycobacterium avium [1]): 16 µM (≈ 7.23 µg/mL)
MIC80 (Pichia kudriavzevii [2]): > 500 µM
Activity (Pseudomonas aeruginosa): inactive
MIC95 (Staphylococcus aureus [3]): > 500 µM
MIC95 (Staphylococcus aureus [4]): > 500 µM
MIC80 (Trichosporon asahii [5]): > 500 µM
MIC50 (Lichtheimia corymbifera [6]): > 500 µM
MIC80 (Candida albicans [7]): > 500 µM
MIC95 (Staphylococcus aureus [8]): 500 µM (≈ 226 µg/mL)
MIC (Mycobacterium kansasii [9]): 8 µM (≈ 3.61 µg/mL)
MIC80 (Trichosporon asahii [10]): > 500 µM
MIC (Mycobacterium avium [11]): 16 µM (≈ 7.23 µg/mL)
Activity (Nakaseomyces glabratus): inactive
MIC [12]: 2 µM (≈ 0.904 µg/mL)
IC50 (HepG2): 5.68 µM
Activity (Enterococcus sp.): inactive
MIC50 (Aspergillus fumigatus [13]): > 500 µM
MIC (Mycobacterium kansasii [14]): 8 µM (≈ 3.61 µg/mL)
MIC50 (Lichtheimia corymbifera [15]): > 500 µM
MIC95 [16]: 250 µM (≈ 113 µg/mL)
MIC95 (Staphylococcus aureus [17]): 500 µM (≈ 226 µg/mL)
MIC50 [18]: > 500 µM
Activity (Escherichia coli): inactive
MIC (Mycobacterium kansasii [19]): 8 µM (≈ 3.61 µg/mL)
MIC50 (Aspergillus fumigatus [20]): > 500 µM
MIC80 (Pichia kudriavzevii [21]): > 500 µM
MIC (Mycobacterium kansasii [22]): 8 µM (≈ 3.61 µg/mL)
MIC50 [23]: > 500 µM
MIC95 [24]: > 500 µM
MIC80 (Candida albicans [25]): > 500 µM
MIC [26]: 2 µM (≈ 0.904 µg/mL)
MIC (Mycobacterium kansasii [27]): 8 µM (≈ 3.61 µg/mL)
Activity (Klebsiella pneumoniae [28]): inactive
Activity (Klebsiella pneumoniae [29]): inactive
MIC (Mycobacterium kansasii [30]): 8 µM (≈ 3.61 µg/mL)

CCOP(=O)(OCC)Oc1ccc(Cl)cc1C(=O)Nc1cccc(Br)c1
Activity (Candida tropicalis): inactive
MIC (Mycobacterium avium [1]): 16 µM (≈ 7.4 µg/mL)
MIC80 (Pichia kudriavzevii [2]): > 500 µM
Activity (Pseudomonas aeruginosa): inactive
MIC95 (Staphylococcus aureus [3]): 31.2 µM (≈ 14.5 µg/mL)
MIC95 (Staphylococcus aureus [4]): 15.6 µM (≈ 7.23 µg/mL)
MIC80 (Trichosporon asahii [5]): > 500 µM
MIC50 (Lichtheimia corymbifera [6]): > 500 µM
MIC80 (Candida albicans [7]): > 500 µM
MIC95 (Staphylococcus aureus [8]): 62.5 µM (≈ 28.9 µg/mL)
MIC (Mycobacterium kansasii [9]): 8 µM (≈ 3.7 µg/mL)
MIC80 (Trichosporon asahii [10]): > 500 µM
MIC (Mycobacterium avium [11]): 16 µM (≈ 7.4 µg/mL)
Activity (Nakaseomyces glabratus): inactive
MIC [12]: 4 µM (≈ 1.85 µg/mL)
IC50 (HepG2): 1.81 µM
Activity (Enterococcus sp.): inactive
MIC50 (Aspergillus fumigatus [13]): > 500 µM
MIC (Mycobacterium kansasii [14]): 8 µM (≈ 3.7 µg/mL)
MIC50 (Lichtheimia corymbifera [15]): > 500 µM
MIC95 [16]: 15.6 µM (≈ 7.23 µg/mL)
MIC95 (Staphylococcus aureus [17]): 31.2 µM (≈ 14.5 µg/mL)
MIC50 [18]: 15.6 µM (≈ 7.23 µg/mL)
Activity (Escherichia coli): inactive
MIC (Mycobacterium kansasii [19]): 8 µM (≈ 3.7 µg/mL)
MIC50 (Aspergillus fumigatus [20]): > 500 µM
MIC80 (Pichia kudriavzevii [21]): > 500 µM
MIC (Mycobacterium kansasii [22]): 8 µM (≈ 3.7 µg/mL)
MIC50 [23]: 15.6 µM (≈ 7.23 µg/mL)
MIC95 [24]: 31.2 µM (≈ 14.5 µg/mL)
MIC80 (Candida albicans [25]): > 500 µM
MIC [26]: 4 µM (≈ 1.85 µg/mL)
MIC (Mycobacterium kansasii [27]): 8 µM (≈ 3.7 µg/mL)
Activity (Klebsiella pneumoniae [28]): inactive
Activity (Klebsiella pneumoniae [29]): inactive
MIC (Mycobacterium kansasii [30]): 4 µM (≈ 1.85 µg/mL)
